Experimental data reported in ChEMBL document CHEMBL3865794, “Novel securinine derivatives as topoisomerase I based antitumor agents” (Eur J Med Chem, 2016).

Legend:
[1] = molecular target: T1, DNA topoisomerase 1 (Homo sapiens) (UniProt P11387); assay: Inhibition of DNA topoisomerase 1 (unknown origin) assessed as reduction in relaxation of supercoiled pBR322 plasmid DNA at 100 uM incubated for 30 mins by agarose gel electrophoresis relative to control
T1 sequence (whole entry): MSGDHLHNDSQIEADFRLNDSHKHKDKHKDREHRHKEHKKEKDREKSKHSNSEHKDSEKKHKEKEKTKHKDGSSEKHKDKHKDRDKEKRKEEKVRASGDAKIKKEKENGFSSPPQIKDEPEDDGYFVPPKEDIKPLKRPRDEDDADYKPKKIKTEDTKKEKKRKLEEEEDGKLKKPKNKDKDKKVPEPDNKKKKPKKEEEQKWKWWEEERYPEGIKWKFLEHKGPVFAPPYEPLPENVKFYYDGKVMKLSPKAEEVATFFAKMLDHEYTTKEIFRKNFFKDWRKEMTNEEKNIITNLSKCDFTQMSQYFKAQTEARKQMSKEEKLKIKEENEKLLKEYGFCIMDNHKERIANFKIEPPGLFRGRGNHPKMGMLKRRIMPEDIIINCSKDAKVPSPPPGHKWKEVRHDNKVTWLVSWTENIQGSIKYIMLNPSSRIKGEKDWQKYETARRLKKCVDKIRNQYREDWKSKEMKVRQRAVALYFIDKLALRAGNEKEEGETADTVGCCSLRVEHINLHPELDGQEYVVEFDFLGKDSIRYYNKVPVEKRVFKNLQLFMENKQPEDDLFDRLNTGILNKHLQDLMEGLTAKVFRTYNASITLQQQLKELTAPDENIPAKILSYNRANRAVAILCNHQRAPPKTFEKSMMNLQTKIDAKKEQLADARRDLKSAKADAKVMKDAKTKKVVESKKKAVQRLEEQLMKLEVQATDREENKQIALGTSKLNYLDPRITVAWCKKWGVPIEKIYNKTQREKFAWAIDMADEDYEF
Summary of the method: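 Supercoiled pBR322 DNA incubated with Topo I in the presence or absence of compound for 30 min at 37 °C. Reaction stopped with dye solution of bromophenol blue, xylene cyanol and glycerol. Products run on 1% agarose in 1× TAE for 40 min, then EB-stained and UV-imaged. Inhibition rate derived from gel gray-scale analysis relative to control. Camptothecin served as positive control.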

[2] = Growth inhibition of human A549 cells after 72 hrs by MTT assay; format: functional, cell-based
Summary of the method: (§1)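 Cells seeded at 5 × 10³ per well and incubated overnight in medium with 10% FBS. Medium then replaced with fresh medium containing compound at […] for 72 h. MTT (5 mg/mL stock, 20 µL per well) added for 4 h at 37 °C, formazan dissolved in DMSO, absorbance read at 570 nm. Each dose run in parallel triplicate. IC50 taken from mean absorbance versus concentration curves.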

[3] = Growth inhibition of human HeLa cells after 72 hrs by MTT assay; format: functional, cell-based; summary of the method: as §1
[4] = Growth inhibition of human HepG2 cells after 72 hrs by MTT assay; format: functional, cell-based; summary of the method: as §1
[5] = Growth inhibition of human SH-SY5Y cells after 72 hrs by MTT assay; format: functional, cell-based; summary of the method: as §1
[6] = molecular target: T1, DNA topoisomerase 1 (Homo sapiens); assay: Inhibition of DNA topoisomerase 1 (unknown origin) assessed as reduction in topoisomerase 1-DNA complex formation preincubated for 20 mins followed by supercoiled pBR322 plasmid DNA addition measured after 3 mins by electrophoretic mobility shift assay

inhibition [1] [%]	inhibition [6]	SMILES	IC50 ([2]; Homo sapiens, A549, 72 h) [µM]	IC50 ([3]; Homo sapiens, HeLa, 72 h) [µM]	IC50 ([4]; Homo sapiens, HepG2, 72 h) [µM]	IC50 ([5]; Homo sapiens, SH-SY5Y, 72 h) [µM]	IC50 ([2]; a549) [µM]	IC50 ([3]; hela) [µM]	IC50 ([5]; sh-sy5y) [µM]	IC50 ([4]; hepg2) [µM]
43.1		O=C1O[C@@]23C[C@@H](C=CC2=C1C(O)c1ccc([N+](=O)[O-])cc1[N+](=O)[O-])N1CCCC[C@@H]13 (some centres not stated)	11.5	7.11	5.98	8.71				
53.6		O=C1O[C@@]23C[C@@H](C=CC2=C1C(O)c1ccc(C(F)(F)F)cc1)N1CCCC[C@@H]13 (stereo in doubt; 4a-6)								
		N#Cc1ccc(C(O)C2=C3C=C[C@@H]4C[C@@]3(OC2=O)[C@H]2CCCCN42)cc1 (stereo in doubt; 4a-5) [listing 1 of 2 here]	6.22	13	14.2	18.9				
42.3		O=C1O[C@@]23C[C@@H](C=CC2=C1C(O)c1ccccc1F)N1CCCC[C@@H]13 (some centres not stated)	6.89	13	10.1	22				
31.6		COc1ccc(C(O)C2=C3C=C[C@@H]4C[C@@]3(OC2=O)[C@H]2CCCCN42)cc1 (some centres not stated)	10	10	17.8	22.5				
		O=C1O[C@@]23C[C@@H](C=CC2=C1C(O)c1ccc(Cl)cc1)N1CCCC[C@@H]13 (stereo in doubt; 4a-3) [listing 1 of 2 here]	6.21	13	13	20				
		O=C1O[C@@]23C[C@@H](C=CC2=C1C(O)c1ccc(Cl)cc1)N1CCCC[C@@H]13 (stereo in doubt; 4a-3-b)					6.2	12.5	19.9	
34.7		N#Cc1cccc(C(O)C2=C3C=C[C@@H]4C[C@@]3(OC2=O)[C@H]2CCCCN42)c1 (some centres not stated)	7.08	15.6	17.9	24.9				
34.7		O=C1O[C@@]23C[C@@H](C=CC2=C1C(O)c1cccc(Br)c1)N1CCCC[C@@H]13 (some centres not stated)	9.01	19.1	15.1	20.2				
		O=C1O[C@@]23C[C@@H](C=CC2=C1C(O)c1ccc(Br)cc1)N1CCCC[C@@H]13 (stereo in doubt; 4a-4-a)					6.24	12.8	22.4	
49.8		O=C1O[C@@]23C[C@@H](C=CC2=C1C(O)c1ccc(F)cc1)N1CCCC[C@@H]13 (stereo in doubt; 4a-2) [listing 1 of 2 here]								
	Dose-dependent effect	O=C1O[C@@]23C[C@@H](C=CC2=C1[C@@H](O)c1ccc([N+](=O)[O-])cc1)N1CCCC[C@@H]13	1.98	7.99	4.01	8.52				
		N#Cc1ccc(C(O)C2=C3C=C[C@@H]4C[C@@]3(OC2=O)[C@H]2CCCCN42)cc1 (stereo in doubt; 4a-5-a)					6.2	13.1	18.9	14.1
		O=C1O[C@@]23C[C@@H](C=CC2=C1C(O)c1ccc(C(F)(F)F)cc1)N1CCCC[C@@H]13 (stereo in doubt; 4a-6-a)					2.78	8.8	8.27	2.23
42.4		O=C1O[C@@]23C[C@@H](C=CC2=C1C(O)c1ccccc1Cl)N1CCCC[C@@H]13 (some centres not stated)	7.01	10.4	9.16	19.9				
		O=C1O[C@@]23C[C@@H](C=CC2=C1C(O)c1ccc(Cl)cc1)N1CCCC[C@@H]13 (stereo in doubt; 4a-3-a)					6.18	12.5	20.1	13.1
34.9		O=C1O[C@@]23C[C@@H](C=CC2=C1C(O)c1cccc(F)c1)N1CCCC[C@@H]13 (some centres not stated)	8.01	16.8	16.1	27.1				
45.7		N#Cc1ccc(C(O)C2=C3C=C[C@@H]4C[C@@]3(OC2=O)[C@H]2CCCCN42)cc1 (stereo in doubt; 4a-5) [listing 2 of 2 here]								
		O=C1O[C@@]23C[C@@H](C=CC2=C1C(O)c1ccc(F)cc1)N1CCCC[C@@H]13 (stereo in doubt; 4a-2-b)					5.09	12.7	19	10.1

inhibition [1] [%]	inhibition [6]	SMILES	IC50 ([2]; Homo sapiens, A549, 72 h) [µM]	IC50 ([3]; Homo sapiens, HeLa, 72 h) [µM]	IC50 ([4]; Homo sapiens, HepG2, 72 h) [µM]	IC50 ([5]; Homo sapiens, SH-SY5Y, 72 h) [µM]	IC50 ([2]; a549) [µM]	IC50 ([3]; hela) [µM]	IC50 ([5]; sh-sy5y) [µM]	IC50 ([4]; hepg2) [µM]
		O=C1O[C@@]23C[C@@H](C=CC2=C1C(O)c1ccc(C(F)(F)F)cc1)N1CCCC[C@@H]13 (stereo in doubt; 4a-6-b)					3.01	9.08	8.62	2.57
36.2		O=C1O[C@@]23C[C@@H](C=CC2=C1C(O)c1cccc([N+](=O)[O-])c1)N1CCCC[C@@H]13 (some centres not stated)	4.04	9.98	6.77	8.7				
		O=C1O[C@@]23C[C@@H](C=CC2=C1C(O)c1ccc(Br)cc1)N1CCCC[C@@H]13 (stereo in doubt; 4a-4-b)					6.3		22.3	14.1
37.4		O=C1O[C@@]23C[C@@H](C=CC2=C1C(O)c1ccc(F)cc1F)N1CCCC[C@@H]13 (some centres not stated)	5.18	14.9	13.6	22.1				
40.6		O=C1O[C@@]23C[C@@H](C=CC2=C1C(O)c1ccccc1[N+](=O)[O-])N1CCCC[C@@H]13 (some centres not stated)	3.91	8.11	6.78	8.69				
35.3		O=C1O[C@@]23C[C@@H](C=CC2=C1C(O)c1cccc(Cl)c1)N1CCCC[C@@H]13 (some centres not stated)	11.1	15.6	17.8	27.8				
		O=C1O[C@@]23C[C@@H](C=CC2=C1C(O)c1ccc(F)cc1)N1CCCC[C@@H]13 (stereo in doubt; 4a-2-a)					4.95	12.8	19.1	10
27.1		Cc1ccc(C(O)C2=C3C=C[C@@H]4C[C@@]3(OC2=O)[C@H]2CCCCN42)cc1 (some centres not stated)	8.81	9.07	7.09	15.1				
		O=C1O[C@@]23C[C@@H](C=CC2=C1C(O)c1ccc(F)cc1)N1CCCC[C@@H]13 (stereo in doubt; 4a-2) [listing 2 of 2 here]	5.01	12.8	10.1	19.8				
31.8		O=C1O[C@@]23C[C@@H](C=CC2=C1C(O)c1ccc(O)cc1)N1CCCC[C@@H]13 (some centres not stated)	6.99	18.9	17.1	23				
		N#Cc1ccc(C(O)C2=C3C=C[C@@H]4C[C@@]3(OC2=O)[C@H]2CCCCN42)cc1 (stereo in doubt; 4a-5-b)						12.1	18.9	14.1
48.9		O=C1O[C@@]23C[C@@H](C=CC2=C1C(O)c1ccc(Cl)cc1)N1CCCC[C@@H]13 (stereo in doubt; 4a-3) [listing 2 of 2 here]								
30.9		CSc1ccc(C(O)C2=C3C=C[C@@H]4C[C@@]3(OC2=O)[C@H]2CCCCN42)cc1 (some centres not stated)	9.05	17.8	16.7	21				
24		O=C1O[C@@]23C[C@@H](C=CC2=C1C(O)c1ccccc1)N1CCCC[C@@H]13 (some centres not stated)	7.05	21.4	20.1	25.4				
47.1		O=C1O[C@@]23C[C@@H](C=CC2=C1C(O)c1ccc(Br)cc1)N1CCCC[C@@H]13 (stereo in doubt; 4a-4) [listing 1 of 2 here]								
38.4		N#Cc1ccccc1C(O)C1=C2C=C[C@@H]3C[C@@]2(OC1=O)[C@H]1CCCCN31 (some centres not stated)	7.01	14.9	11.1	21.9				
39.2		O=C1O[C@@]23C[C@@H](C=CC2=C1C(O)c1ccccc1Br)N1CCCC[C@@H]13 (some centres not stated)	7.11	12.7	12.6	23.1				
		O=C1O[C@@]23C[C@@H](C=CC2=C1C(O)c1ccc(Br)cc1)N1CCCC[C@@H]13 (stereo in doubt; 4a-4) [listing 2 of 2 here]	6.32	12.8	14.1	22.3				
